# This is a sample that favours compounds with a hit; in the whole collection about 2.9% have one here.
# DENV2 CPE rescue: inhibitors of DENV2 cytopathic effect, primary screen, cell-based, plate reader, single concentration; DENV2-infected cells, cytopathic effect rescue; CPE inhibition, % at 9.99 µM; hit rate 1.7% among 350,000; in the data active means CPE inhibition above about 20%, passing the limit was not always enough; inconclusive means no clear call, values can overlap the other calls; tested in BHK-21 cells;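 further: 0% = median of neutral control wells and 100% = median of positive control wells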
# SIRT5 inh: SIRT5 desuccinylase inhibitors, primary screen, biochemical, fluorescence imaging, single point, set 5. NAD-dependent protein deacylase sirtuin-5, mitochondrial (Homo sapiens), Q9NXA8. inhibition, % at 15 µM. hit rate 1.1% among 330,000. AID 652115, 2013. Purified SirT5, succinyl-peptide AMC, trypsin-coupled fluorescence; in the data active means inhibition above about 15%; inconclusive means no clear call, values can overlap the other calls
# Target sequence (Q9NXA8 whole entry, looked up): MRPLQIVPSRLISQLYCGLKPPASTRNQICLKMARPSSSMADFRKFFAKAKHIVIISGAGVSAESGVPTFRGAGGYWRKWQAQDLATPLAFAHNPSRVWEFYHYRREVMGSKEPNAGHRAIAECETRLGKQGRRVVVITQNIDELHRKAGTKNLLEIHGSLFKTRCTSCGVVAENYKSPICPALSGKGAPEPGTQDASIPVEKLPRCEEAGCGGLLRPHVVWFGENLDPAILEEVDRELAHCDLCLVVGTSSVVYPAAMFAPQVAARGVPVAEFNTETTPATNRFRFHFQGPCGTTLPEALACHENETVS
# Statin myotox sup: suppressors of statin myotoxicity in C2C12 myotubes, primary screen, cell-based, single point, plate reader; C2C12 myotubes + simvastatin, ATP luminescence, 48 h; scaled: DMSO 0, geranylgeraniol control 100; rescue of ATP level, % at 7.49 µM; hit rate 0.78% among 330,000; AID 602340, 2012;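 active means mean ATP rescue above about 67%, or every replicate alone reaching that limit, limit read from the data, passing the limit was not always enough; inconclusive means no clear call, values can overlap the other calls; inactive means mean under the limit and some replicate under it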;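 further: myotubes were challenged with 10 µM simvastatin during compound exposure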
# PGC1a acetyl inh: inhibitors of PGC1a acetylation signal, primary screen, cell-based, U2OS, AlphaScreen, inhibitor mode. hit rate 0.17% among 350,000. AID 651687, 2012. inhibition, % at 15.6 µM. AlphaScreen anti-acetyl-lysine; with virally co-expressed GCN5 acetyltransferase;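 active means every replicate shows inhibition of at least 40%; inconclusive means mean inhibition at least 40% but some replicate below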;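 further: 0% = neutral control wells and 100% = positive control wells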
# S100A4 MyoIIA: inhibitors of S100A4-myosin IIA peptide binding, primary screen, biochemical, fluorescence polarization, TAMRA-MyoIIA peptide | inhibition, % at 10.7 µM | hit rate 0.14% among 360,000 | Protein S100-A4 (Homo sapiens), P26447;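 active means mean inhibition of at least 70% across replicates, with every replicate also reaching that level; inconclusive means mean inhibition reaches 70% but some replicates fall short; inactive means mean inhibition below 70%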
# Target sequence (P26447 whole entry, looked up): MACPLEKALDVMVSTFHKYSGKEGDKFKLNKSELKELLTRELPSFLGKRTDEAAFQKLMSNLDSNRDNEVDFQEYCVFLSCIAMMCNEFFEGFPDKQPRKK
#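 incubation = readout 5 min after mixing, signal stable up to 60 min | system = S100A4 monomer protein | buffer or medium = HEPES pH 7.2 with CaCl2, KCl, NaCl, DTT, Triton | benchmarks = neutral control DMSO, positive control TFP | also added = fluorescent myosin IIA peptide, 5 nM | compound dosing = one concentration per compound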
# The depositor's hits bear a star; ? = inconclusive; . = not tested or not shown; ! = not active in a repeat.
SMILES,DENV2 CPE rescue,SIRT5 inh,Statin myotox sup,PGC1a acetyl inh,S100A4 MyoIIA
CCN(CC)CCN1C(=O)C2C(C(=O)Nc3cccc(C)c3)C3C=CC2(O3)C1C(=O)NC1CCCC(C)C1C (centres undefined),3,19*,-22,-15,6
N#Cc1ccccc1NC(=O)C1SC(=Nc2ccccc2)C(C(=O)Nc2ccc(Cl)cc2)=C1N (centres undefined),4,0,-8,-5,-2
CO[C@H]1CN(C)C(=O)c2cc(NC(=O)c3ccccc3F)ccc2OC[C@@H](C)NC[C@@H]1C,-4,26*,4,3,8
CCc1ccccc1C1C(=O)c2ccccc2C1=O,-1,10,-8,-4,1
CO[C@H]1O[C@H](CO)[C@@H](OC(=O)c2ccc(Br)cc2)[C@H](OC(=O)c2cc3ccccc3[nH]2)[C@H]1OC(=O)c1cc2ccccc2[nH]1,-6,4,.,-1,1
O=C(N=Nc1c(O)[nH]c2ccc([N+](=O)[O-])cc12)c1cc(-c2ccccc2Cl)nc2ccccc12,-1,23*,.,.,-13
O=C(C[C@H]1CC[C@@H](NS(=O)(=O)c2ccccc2)[C@@H](CO)O1)NCc1ccncn1,10,21*,-7,4,-7
COc1ccc(S(=O)(=O)Nc2ccc3c(c2)C(=O)N([C@H](C)CO)C[C@@H](C)[C@@H](CN(C)S(=O)(=O)c2ccccc2)OCCCC[C@@H](C)O3)cc1,-6,24*,.,-7,1
CCC(=O)N1[C@H](CO)[C@@H](c2ccc(-c3ccccc3OC)cc2)C12CN(C(C)=O)C2,15,-3,.,-3,-12
C=CC[C@@H](CC(=O)N[C@@H](CO)Cc1ccccc1)C(=O)N[C@@H](COC(=O)[C@@H](CC=C)Cc1ccc(F)cc1)Cc1c[nH]c2ccccc12,73*,.,3,.,-6
N#Cc1cc2c(nc1SCC(=O)N1CCCCC1)CCCC2,.,.,3,11,.
C[C@H](CO)N1C[C@H](C)[C@@H](CN(C)Cc2ccccc2)Oc2c(NC(=O)C3CCCCC3)cccc2C1=O,-11,18*!,-24,.,-2
O=C(Cc1ccccc1)N1C[C@H]2[C@@H](c3ccccc31)[C@@H](CO)N2C(=O)c1cccc(F)c1,37*,-1,2,-11,5
C[C@H]1CN([C@@H](C)CO)S(=O)(=O)c2ccc(C#CCN(C)C)cc2O[C@@H]1CN(C)C(=O)Nc1ccccc1F,-5,6,-5,-2,-6
C[C@@H]1CCCCO[C@@H](CN(C)C(=O)Nc2cccc3ccccc23)[C@@H](C)CN([C@@H](C)CO)C(=O)c2cc(NC(=O)Nc3ccc(C(F)(F)F)cc3)ccc2O1,26*,1,.,1,-4
Cc1ccc(S(=O)(=O)Nc2ccc3c(c2)CC(=O)N([C@@H](C)CO)C[C@H](C)[C@H](CN(C)Cc2ccncc2)O3)cc1,5,0,10,0,-26
COc1ccc(NC(=O)N2CC(=O)N3[C@@H](CO)[C@@H](c4ccc(C#CCC5CCCC5)cc4)[C@@H]3C2)cc1,6,1,.,-13,-6
CC(C)(C)N1C(=O)c2ccc(C(=O)Nc3ccc(O)cc3)cc2C1=O,54*,4,-50,.,-1
C[C@@H]1CN([C@@H](C)CO)C(=O)c2ccccc2-c2ccccc2CO[C@H]1CN(C)S(=O)(=O)c1ccccc1,4,-2,.,-2,2
C[C@H]1CN([C@@H](C)CO)C(=O)c2cc(C#Cc3ccccn3)cnc2O[C@H]1CN(C)CC1CCCC1,.,.,3,-10,.
COCC#Cc1ccc([C@H]2[C@@H](CO)N3CCCCN(Cc4cncnc4)C[C@@H]23)cc1,16,-6,.,3,-16
COc1ccc(NC(=O)Nc2cccc3c2O[C@@H](CN(C)Cc2ccc(C(=O)Nc4ccccc4N)cc2)[C@H](C)CN([C@@H](C)CO)C3=O)cc1,-8,.,.,15,-6
CO[C@@H]1CN(C)C(=O)c2ccc(NC(=O)NC(C)C)cc2OC[C@H](C)NC[C@H]1C,7,-5,17,.,18
CC1Cc2ccccc2N1C(=O)CCn1cccn1 (centres undefined),-4,-8,-3,4,-2
Cc1ccc(S(=O)(=O)N(C)c2ccc(C(=O)N3CCN(Cc4ccc5c(c4)OCO5)CC3)cc2)cc1,.,.,-32,-28,.
O=C(N[C@H]1CC[C@@H](CCn2cc(C3(O)CCCC3)nn2)O[C@H]1CO)C1CCCC1,-10,1,-1,3,2
COc1ccc(C)cc1NC(=O)CC1COc2ccccc2O1 (centres undefined),-7,-4,-2,-3,-5
C[C@@H]1CCCCO[C@@H](CN(C)Cc2ccncc2)[C@H](C)CN([C@H](C)CO)C(=O)c2cc(NS(=O)(=O)c3ccc(F)cc3)ccc2O1,-2,3,.,7,1
CCC(=O)N1C[C@H](C)[C@@H](OC)CN(C)C(=O)c2cc(NS(=O)(=O)CC)ccc2OC[C@H]1C,4,-6,2,-8,7
COc1ccc(-c2[nH]ncc2CN(C)C(C)c2ccon2)cc1F (centres undefined),-4,0,-19,80*,27

# Screens: PubChem, Broad Institute
